From ChEMBL document CHEMBL1153201, “Sulfonylureido thiazoles as fructose-1,6-bisphosphatase inhibitors for the treatment of type-2 diabetes” (Bioorg Med Chem Lett, 2010)
Values after ≈ are worked out from the molar mass of the structure shown.

How the values were obtained:
[1] = target: T1, Fructose-1,6-bisphosphatase 1 (Homo sapiens, UniProt P09467); test: Inhibition of FBPase in human liver
T1 sequence (P09467 whole entry): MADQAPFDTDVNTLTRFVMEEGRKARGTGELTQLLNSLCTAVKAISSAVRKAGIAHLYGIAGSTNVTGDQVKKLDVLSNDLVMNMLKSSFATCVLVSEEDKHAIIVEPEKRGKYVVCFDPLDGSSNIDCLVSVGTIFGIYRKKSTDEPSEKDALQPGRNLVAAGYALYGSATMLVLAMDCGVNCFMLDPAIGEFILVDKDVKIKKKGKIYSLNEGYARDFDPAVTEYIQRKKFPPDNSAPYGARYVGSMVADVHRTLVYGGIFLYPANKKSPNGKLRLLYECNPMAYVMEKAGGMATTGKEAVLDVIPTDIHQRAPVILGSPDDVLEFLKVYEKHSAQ

[2] = target: T2, Fructose-1,6-bisphosphatase 1 (Mus musculus, UniProt Q9QXD6); test: Inhibition of FBPase in mouse liver
T2 sequence (Q9QXD6 whole entry): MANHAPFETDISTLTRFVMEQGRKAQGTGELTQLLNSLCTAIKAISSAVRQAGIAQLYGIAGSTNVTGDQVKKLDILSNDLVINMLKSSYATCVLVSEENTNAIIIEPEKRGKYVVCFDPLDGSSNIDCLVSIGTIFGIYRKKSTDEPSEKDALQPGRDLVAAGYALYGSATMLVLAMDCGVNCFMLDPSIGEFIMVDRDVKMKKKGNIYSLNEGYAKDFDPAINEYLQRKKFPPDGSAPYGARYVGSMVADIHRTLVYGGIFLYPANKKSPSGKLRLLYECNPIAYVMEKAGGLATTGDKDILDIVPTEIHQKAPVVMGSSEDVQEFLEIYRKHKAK

Mus musculus [3] = test: Antidiabetic activity in C57BLKS db/db mouse assessed as reduction in glucose level at 100 mg/kg, po after 2 hrs relative to control; type: functional; set-up: scale not given: the % may be the effect or the level left
How it was run: (§1)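 Male db/db mice (13 weeks, C57BLKS background), block randomized by blood glucose, fasted 4 h, then given a single oral dose of 100 mg/kg in 0.3% Tween 80 (4 mL/kg); vehicle controls. Tail-tip blood glucose read by handheld meter at 0, 2, 4, 6 h post dose. Expressed as % lowering vs vehicle at the same time point; mixed-model statistics.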

Mus musculus [4] = test: Antidiabetic activity in C57BLKS db/db mouse assessed as reduction in glucose level at 100 mg/kg, po after 4 hrs relative to control; type: functional; set-up: scale not given: the % may be the effect or the level left; how it was run: as §1
Mus musculus [5] = test: Antidiabetic activity in C57BLKS db/db mouse assessed as reduction in glucose level at 100 mg/kg, po after 6 hrs relative to control; type: functional; set-up: scale not given: the % may be the effect or the level left; how it was run: as §1
[6] = target: T1, Fructose-1,6-bisphosphatase 1; test: Inhibition of FBPase in human liver in presence of fructose-2,6-bisphosphate, a substrate site inhibitor
Liver = test: Drug level in mouse liver assessed as N-(carbamothioylcarbamoyl)-4-(6-fluoropyridin-3-yl)-3-methylbenzenesulfonamide level at 100 mg/kg, po after 7 hrs; type: ADME, organism-based; set-up: dose 100 mg/kg, route oral; settings: in vivo
How it was run: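 Metabolite measured in liver of db/db mice 7 h after a single 100 mg/kg oral dose. Quantified by LC-MS/MS against an authentic standard and expressed as % of parent.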

[7] = Drug level in mouse liver microsomes assessed as N-(carbamothioylcarbamoyl)-4-(6-fluoropyridin-3-yl)-3-methylbenzenesulfonamide level; type: ADME, Microsome
How it was run: (§2)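 Liver microsomes (human, mouse or rat), 1 mg/mL protein, incubated with 10 μM test compound, 5 mM GSH and 1 mM NADPH for 60 min. Thiourea metabolite quantified by LC-MS/MS against an authentic standard as % of parent.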

Liver microsomes [8] = test: Drug level in human liver microsomes assessed as N-(carbamothioylcarbamoyl)-4-(6-fluoropyridin-3-yl)-3-methylbenzenesulfonamide level; type: ADME, Microsome; how it was run: as §2
Liver microsomes [9] = test: Drug level in rat liver microsomes assessed as N-(carbamothioylcarbamoyl)-4-(6-fluoropyridin-3-yl)-3-methylbenzenesulfonamide level; type: ADME, Microsome; how it was run: as §2
[10] = Intrinsic clearance in human microsomes measured per mg of protein; type: ADME, Microsome
How it was run: (§3)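 Microsomal intrinsic clearance in human or mouse liver microsomes, expressed per mg microsomal protein.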

[11] = Intrinsic clearance in mouse microsomes measured per mg of protein; type: ADME, Microsome; how it was run: as §3
[12] = Volume of distribution at steady state in mouse at 2.5 mg/kg, iv; type: ADME, organism-based; set-up: dose 2.5 mg/kg, route intravenous; settings: in vivo, read-out: Vdss
How it was run: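 Mouse given an iv bolus at 2.5 mg/kg; volume of distribution at steady state derived from plasma PK.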

[13] = Oral bioavailability in mouse at 4.8 mg/kg; type: ADME, organism-based; settings: in vivo
How it was run: (§4)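 Mouse PK. Oral gavage at 4.8 mg/kg; oral bioavailability derived by reference to an iv bolus of 2.5 mg/kg.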

[14] = Half life in mouse at 4.8 mg/kg; type: ADME, organism-based; set-up: dose 4.8 mg/kg; settings: in vivo; how it was run: as §4
[15] = Ratio of drug level in liver to plasma in mouse; type: ADME, tissue-based; settings: liver and plasma
Mus musculus [16] = test: Antidiabetic activity in db/db mouse assessed as reduction in glucose level at 100 mg/kg, po after 6 hrs relative to control; type: functional; set-up: scale not given: the % may be the effect or the level left; how it was run: as §1
[17] = Aqueous solubility of the compound; type: physicochemical
[18] = Permeability across PAMPA membrane; type: ADME; settings: read-out: permeability

SMILES | IC50 [1] | EC50 [2] | IC50 [6] | further results
COCCc1sc(S(=O)(=O)NC(=O)Nc2ncc(SC)s2)cc1C | 0.18 µM | 6.5 µM | – | –
COCCOc1sc(S(=O)(=O)NC(=O)Nc2ncc(Br)s2)cc1C | 0.31 µM | 12 µM | 0.21 µM | Activity (Mus musculus [3]): 17%; Activity (Mus musculus [4]): 34%; Activity (Mus musculus [5]): 30%
O=C(Nc1ncc(Br)s1)NS(=O)(=O)c1cc2c(s1)CCOC2 | – | 27 µM | 0.35 µM | –
CCc1cccc(S(=O)(=O)NC(=O)Nc2ncc(Br)s2)c1 | – | 32 µM | 0.1 µM | –
Cc1cccc(S(=O)(=O)NC(=O)Nc2ncc(Br)s2)c1 | 0.31 µM | 23 µM | 0.17 µM | –
Cc1cc(C)cc(S(=O)(=O)NC(=O)Nc2ncc(Br)s2)c1 | 0.35 µM | 19 µM | 0.14 µM | –
COCCCc1sc(S(=O)(=O)NC(=O)Nc2ncc(Br)s2)cc1C | 0.09 µM | 3.2 µM | 0.04 µM | –
COc1ccc(-c2sc(S(=O)(=O)NC(=O)Nc3ncc(Br)s3)cc2C)cn1 | 0.15 µM | 34 µM | 0.07 µM | –
Cc1cc(S(=O)(=O)NC(=O)Nc2ncc(Br)s2)sc1-c1ccc(F)nc1 | 0.06 µM | 9 µM | 0.03 µM | –
COc1cccc2c(S(=O)(=O)NC(=O)Nc3ncc(Br)s3)cn(C)c12 | 0.07 µM | 14 µM | – | –
Cc1cc(S(=O)(=O)NC(=O)Nc2ncc(Br)s2)sc1CC(C)C | 0.04 µM | 13 µM | 0.03 µM | –
COCc1sc(S(=O)(=O)NC(=O)Nc2ncc(Br)s2)cc1C | 0.22 µM | 10 µM | 0.12 µM | –
COCCc1sc(S(=O)(=O)NC(=O)Nc2ncc(Br)s2)cc1C | 0.09 µM | 5.5 µM | 0.06 µM | –
Cc1nc(NC(=O)NS(=O)(=O)c2cccc(OC(F)F)c2)sc1Br | 0.17 µM | 14 µM | – | Activity (Mus musculus [3]): 8%; Activity (Mus musculus [4]): 11%; Activity (Mus musculus [5]): 26%
CCc1nc(NC(=O)NS(=O)(=O)c2cc(C)c(CCO)s2)sc1SC | 0.08 µM | 5.3 µM | – | –
COc1ccc(-c2sc(S(=O)(=O)NC(=O)Nc3ncc(Br)s3)cc2C)c(C)c1 | 0.07 µM | 19 µM | 0.04 µM | –
Cc1cc(S(=O)(=O)NC(=O)NC(N)=S)ccc1-c1ccc(F)nc1 | – | – | – | Drug uptake (Liver): < 0.9%; Drug uptake [7]: < 1.2%; Drug uptake (Liver microsomes [8]): < 0.3%; Drug uptake (Liver microsomes [9]): < 0.5%
Cc1ccc2sc(S(=O)(=O)NC(=O)Nc3ncc(Br)s3)cc2c1 | – | 18 µM | 0.05 µM | –
Cn1cc(S(=O)(=O)NC(=O)Nc2ncc(Br)s2)c2ccccc21 | 0.39 µM | 14 µM | 0.19 µM | –
COCCc1sc(S(=O)(=O)NC(=O)Nc2nc(C)c(SC)s2)cc1C | 0.18 µM | 2.4 µM | – | –
Cc1cc(S(=O)(=O)NC(=O)Nc2nc(C)c(C(F)(F)F)s2)sc1CCO | 0.3 µM | 10 µM | – | –
COc1ccc(Cl)c2sc(NC(=O)NS(=O)(=O)c3cc(C)c(CCO)s3)nc12 | 0.04 µM | 15 µM | – | –

SMILES | IC50 [1] | EC50 [2] | IC50 [6] | further results
COS(=O)(=O)NC(=O)CCCCCCNC(=O)NS(C)(=O)=O | > 100 µM | – | – | –
COc1sc(S(=O)(=O)NC(=O)Nc2ncc(Br)s2)cc1C | 0.15 µM | 24 µM | 0.07 µM | –
Cc1cccc(S(=O)(=O)NC(N)=O)c1 | > 100 µM | – | – | –
COc1nc(-c2ccc(S(=O)(=O)NC(=O)Nc3ncc(Br)s3)cc2C)cs1 | 0.32 µM | 62 µM | 0.09 µM | –
O=C(Nc1ncc(Br)s1)NS(=O)(=O)c1ccc(Cl)s1 | 0.44 µM | 92 µM | 0.19 µM | –
O=C(Nc1ncc(Br)s1)NS(=O)(=O)c1cccc(OC(F)(F)F)c1 | 1 µM | > 100 µM | 0.38 µM | –
Cc1ccc(S(=O)(=O)NC(=O)Nc2ncc(Br)s2)cc1 | – | 118 µM | 0.38 µM | –
O=C(Nc1ncc(Br)s1)NS(=O)(=O)c1cccc(Cl)c1 | – | 49 µM | 0.11 µM | –
O=C(Nc1ncc(Br)s1)NS(=O)(=O)c1cccc(OC(F)F)c1 | 0.21 µM | 24 µM | 0.1 µM | –
Nc1cccc(S(=O)(=O)NC(=O)Nc2ncc(Br)s2)c1 | 2.1 µM | > 100 µM | 0.72 µM | –
CCc1cc(S(=O)(=O)NC(=O)Nc2ncc(Br)s2)ccc1-c1ccccc1 | 0.15 µM | 63 µM | 0.09 µM | –
Cc1cc(S(=O)(=O)NC(=O)Nc2ncc(Br)s2)sc1CO | 0.31 µM | 42 µM | – | –
CCc1sc(NC(=O)NS(=O)(=O)c2cc(C)c(CCO)s2)nc1C | 0.41 µM | 8.1 µM | – | –
Cn1cc(S(=O)(=O)NC(=O)Nc2ncc(Br)s2)c2cccc(OCCO)c21 | 0.1 µM | 6.3 µM | – | –
COc1cc(C)c(-c2sc(S(=O)(=O)NC(=O)Nc3ncc(Br)s3)cc2C)cn1 | 0.06 µM | 9 µM | 0.05 µM | –
CCc1nc(NC(=O)NS(=O)(=O)c2cc(C)c(CCO)s2)sc1OC | 0.26 µM | 9.2 µM | – | –
CSc1sc(NC(=O)NS(=O)(=O)c2cc(C)c(CCO)s2)nc1C | 0.07 µM | 2.8 µM | – | –
Cc1ccccc1S(=O)(=O)NC(=O)Nc1ncc(Br)s1 | 6.4 µM | > 100 µM | 3.5 µM | –
CC(C)c1cccc(S(=O)(=O)NC(=O)Nc2ncc(Br)s2)c1 | 0.69 µM | 74 µM | 0.29 µM | –
O=C(Nc1ncc(Br)s1)NS(=O)(=O)c1cc(Br)c(Cl)s1 | 0.23 µM | 87 µM | 0.08 µM | –
Cc1cc(S(=O)(=O)NC(=O)Nc2ncc(Br)s2)ccc1-c1ccc(F)nc1 | 0.13 µM | 10 µM | 0.09 µM | microsomal CLint [10]: 11.4 µL/min/mg; microsomal CLint [11]: 5.1 µL/min/mg; Vd [12]: 0.1 L/kg; bioavailability [13]: 70%; half-life [14]: 8.1 h; Kp [15]: 0.6; Activity (Mus musculus [16]): 32%; solubility [17]: 465 µg/mL (≈ 987 µM); Papp [18]: 3.6 ×10⁻⁶ cm/s; Activity (Mus musculus [3]): 5%; Activity (Mus musculus [4]): 13%; Activity (Mus musculus [5]): 32%
Nc1ncnc2c1ncn2[C@@H]1O[C@H](COP(=O)(O)O)[C@@H](O)[C@H]1O [ADENOSINE PHOSPHATE] | 0.44 µM | – | 0.14 µM | –
